{
  "source": "ChEMBL document CHEMBL1123648",
  "about": "“Synthesis, chemical reactivity, and antileukemic activity of 5-substituted 6,7-bis(hydroxymethyl)pyrrolo[1,2-c]thiazole biscarbamates and the corresponding sulfoxides and sulfones” (1987)",
  "key": {"[1]": {"assay": "Antileukemic activity against Murine P388 lymphocytic leukemia, body weight difference of the test animals compared to control group B animals at a dose of 100 mg/kg", "assay_type": "functional, Mus musculus", "design": "unit not given here", "summary_of_the_method": "(§1)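 CD2F1 mice implanted intraperitoneally with ascitic fluid carrying ca. 1×10^6 P388 cells, under the NCI protocol. Dosing was intraperitoneal, starting 24 h after inoculation, then every 24 h for five doses in total. The body weight difference of treated mice is taken against untreated controls. Toxicity day survivors are the mice alive at day five out of those tested.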"}, "[2]": {"assay": "Toxicity day survivors expressed as number of animals that survived to day five/ number of test animals under control group B at a dose of 100 mg/kg; 6 survived out of 6", "assay_type": "functional, Mus musculus"}, "[3]": {"assay": "Log cell population relative to cell population at the beginning of treatment compared to control group A at a dose of 100 mg/kg", "assay_type": "functional, Mus musculus"}, "[4]": {"assay": "Percent increase in life span of test animals compared to untreated tumor-bearing control group C animals at a dose of 25 mg/kg", "assay_type": "functional", "details": "Mus musculus"}, "[5]": {"assay": "Percent increase in life span of test animals compared to untreated tumor-bearing control group A animals at a dose of 50 mg/kg", "assay_type": "functional", "details": "Mus musculus"}, "[6]": {"assay": "Antileukemic activity against Murine P388 lymphocytic leukemia, body weight difference of the test animals compared to control group C animals at a dose of 25 mg/kg", "assay_type": "functional, Mus musculus", "summary_of_the_method": "as §1"}, "[7]": {"assay": "Percent increase in life span of test animals compared to untreated tumor-bearing control group B animals at a dose of 12.5 mg/kg", "assay_type": "functional", "details": "Mus musculus"}, "[8]": {"assay": "Antileukemic activity against Murine P388 lymphocytic leukemia and toxicity day survivors expressed as number of animals that survived to day five/ number of test animals under control group B at a dose of 6.25 mg/kg; 6 survived out of 6", "assay_type": "functional, Mus musculus"}, "[9]": {"assay": "Toxicity day survivors expressed as number of animals that survived to day five/ number of test animals under control group A at a dose of 50 mg/kg; 6 survived out of 6", "assay_type": "functional, Mus musculus"}, "[10]": {"tested_on": "P388", "assay": "Log cell population relative to cell population at the beginning of treatment compared to control group B at a dose of 6.25 mg/kg", "assay_type": "functional, Mus musculus"}, "[11]": {"assay": "Percent increase in life span of test animals compared to untreated tumor-bearing control group C animals at a dose of 12.5 mg/kg", "assay_type": "functional", "details": "Mus musculus"}, "[12]": {"assay": "Toxicity day survivors expressed as number of animals that survived to day five/ number of test animals under control group C at a dose of 100 mg/kg; 6 survived out of 6", "assay_type": "functional, Mus musculus"}, "[13]": {"assay": "Antileukemic activity against Murine P388 lymphocytic leukemia, body weight difference of the test animals compared to control group A animals at a dose of 25 mg/kg", "assay_type": "functional, Mus musculus", "design": "unit not given here", "summary_of_the_method": "as §1"}, "[14]": {"tested_on": "P388", "assay": "Log cell population relative to cell population at the beginning of treatment compared to control group A at a dose of 12.5 mg/kg", "assay_type": "functional, Mus musculus"}, "[15]": {"assay": "Percent increase in life span of test animals compared to untreated tumor-bearing control group C animals at a dose of 50 mg/kg", "assay_type": "functional", "details": "Mus musculus"}, "[16]": {"tested_on": "P388", "assay": "Log cell population relative to cell population at the beginning of treatment compared to control group A at a dose of 50 mg/kg", "assay_type": "functional, Mus musculus"}},
  "data": [
    {"smiles": "CC(C)NC(=O)OCc1c(COC(=O)NC(C)C)c(-c2ccc(Cl)c(Cl)c2)n2c1CCC2", "values": [
      {"measurement": "BWD", "setting": "[1]", "result": -4.6},
      {"measurement": "TDS", "setting": "[2]", "result": 6},
      {"measurement": "KE", "setting": "[3]", "result": 0.8},
      {"measurement": "ILS at 25 mg/kg", "setting": "[4]", "result": 55, "unit": "%"},
      {"measurement": "ILS at 50 mg/kg", "setting": "[5]", "result": 97, "unit": "%"},
      {"measurement": "BWD", "setting": "[6]", "result": -1.4},
      {"measurement": "ILS at 12.5 mg/kg", "setting": "[7]", "result": 45, "unit": "%"},
      {"measurement": "TDS", "setting": "[8]", "result": 6},
      {"measurement": "TDS", "setting": "[9]", "result": 6},
      {"measurement": "KE", "setting": "[10]", "result": 0.69},
      {"measurement": "ILS at 12.5 mg/kg", "setting": "[11]", "result": 32, "unit": "%"},
      {"measurement": "TDS", "setting": "[12]", "result": 6},
      {"measurement": "BWD", "setting": "[13]", "result": -1.7},
      {"measurement": "KE", "setting": "[14]", "result": 1.4},
      {"measurement": "ILS at 50 mg/kg", "setting": "[15]", "result": 96, "unit": "%"},
      {"measurement": "KE", "setting": "[16]", "result": 4.35}
    ]}
  ]
}
